These results are taken from ChEMBL document CHEMBL1124668, “Solid-phase synthesis of 16 potent (selective and nonselective) in vivo antagonists of oxytocin” (J Med Chem, 1989).

In assay [1] the test system is Rattus norvegicus. Put plainly: Antivasopressor activity in vivo in phenoxybenzamine pre-treated rats. In kind it is functional. An outline of the steps: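 Rats pretreated with phenoxybenzamine, under urethane anesthesia; antagonist given iv; agonist USP Posterior Pituitary Reference Standard; read-out is pressor response. Effective dose (nmol/kg) is the dose that cuts the response to 2X units of agonist to that of 1X unit, interpolated semilogarithmically from bracketing doses. pA2 assumes a 67 mL/kg distribution volume. SEM is given where there are ≥4 independent estimates.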

Assay [2] deals with Rattus norvegicus. Put plainly: Antidiuretic activity in rats as intravenous dose required for reduction of 2x agonist response to equal 1x effect in estrogen pretreated rats; weak partial agonist/antagonist. In kind it is functional, Urine.
For assay [3], the species on record is Rattus norvegicus. Put plainly: Antidiuretic activity in rat. In kind it is functional, Urine.
For assay [4], the system named is Rattus norvegicus. Briefly: In vivo inhibition of estrogen induced changes in interuterine pressure in rats. In kind it is functional. An outline of the steps:
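Rats pretreated with estrogen, under urethane anesthesia; antagonist given iv; read-out is change in integrated intrauterine pressure; agonist synthetic oxytocin. Effective dose (nmol/kg) is the dose that cuts the response to 2X units of agonist to the response to 1X unit, interpolated on a semilog scale from doses above and below it. pA2 is derived assuming a 67 mL/kg distribution volume.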

The subject of assay [5] is Rattus norvegicus. Briefly: In vivo antidiuretic activity as intravenous antagonist dose in estrogen pretreated rats; Weak partial agonist/antagonist. In kind it is functional, Urine.
For assay [6], the system named is Rattus norvegicus. Put plainly: In vivo antidiuretic activity as intravenous antagonist dose in estrogen pretreated rats. In kind it is functional, Urine.
The species entered for assay [7] is Rattus norvegicus. Put plainly: Antidiuretic activity in rats. The assay is classed as functional, Urine.

Starred links: 1 amine or outer side, 2 acyl side, 3 side chain; linkers in the order of their positions; H or OH if unused. Positions of bridges follow the written chain, without caps; N, C: chain ends. Non-standard residues stand in square brackets, D forms with d. Residues, ends and D or L forms follow the SMILES beside them. X1 = O=C(CC1(S[*:2])CCCCC1)[*:1]; Orn = NCCC[C@H](N)C(=O)O

Regarding `CC[C@H](C)[C@@H]1NC(=O)[C@H](Cc2ccc(OC)cc2)NC(=O)CC2(CCCCC2)SSC[C@@H](C(=O)N2CCC[C@H]2C(=O)N[C@@H](CCCN)C(=O)NCC(N)=O)NC(=O)[C@H](CC(N)=O)NC(=O)[C@H]([C@@H](C)O)NC1=O` (Y(Me)ITNCP[Orn]G-NH2; linker N-5 via X1), the ED in assay [1] was 9.9 nM/kg; in assay [2], approximately 330 nM/kg; in assay [4] it was 2 nM/kg. The same compound had an Activity in assay [3] of 0.01 mg.

For `CC[C@H](C)[C@@H]1NC(=O)[C@H](Cc2ccc(OC)cc2)NC(=O)CC2(CCCCC2)SSC[C@@H](C(=O)N2CCC[C@H]2C(=O)N[C@@H](CCCN)C(=O)N[C@@H](CC(C)C)C(N)=O)NC(=O)[C@H](CC(N)=O)NC(=O)[C@H]([C@@H](C)O)NC1=O` (Y(Me)ITNCP[Orn]L-NH2; linker N-5 via X1), the ED in assay [1] turned out to be 27 nM/kg; in assay [4], 1.8 nM/kg. Besides, the Activity in assay [5] is 0.029 mg.

In the case of `CC[C@H](C)[C@@H]1NC(=O)[C@H](Cc2ccc(OC)cc2)NC(=O)CC2(CCCCC2)SSC[C@@H](C(=O)N2CCC[C@H]2C(=O)N[C@@H](CCCN)C(=O)N[C@@H](Cc2ccc(O)cc2)C(N)=O)NC(=O)[C@H](CC(N)=O)NC(=O)[C@H]([C@@H](C)O)NC1=O` (Y(Me)ITNCP[Orn]Y-NH2; linker N-5 via X1), the figures for the ED in assay [1] and in assay [4] were 6.6 nM/kg and 1 nM/kg, respectively. Besides, the Activity in assay [6] is reported as 0.015 mg.

As for `CC[C@H](C)[C@@H]1NC(=O)C(Cc2ccc(OC)cc2)NC(=O)CC2(CCCCC2)SSC[C@@H](C(=O)N2CCC[C@H]2C(=O)N[C@@H](CCCN=C(N)N)C(=O)NCC(N)=O)NC(=O)[C@H](CC(N)=O)NC(=O)[C@H](CCC(N)=O)NC1=O` (stereo in doubt), the ED was found to be 0.64 nM/kg in assay [1] and 1.1 nM/kg in assay [4]. Besides, the Activity in assay [7] is approximately 0.03 mg.
